The target of assay [1] is T1, Sucrase-isomaltase, intestinal (Rattus norvegicus, UniProt P23739). In words: Inhibition of rat small intestinal sucrase using sucrose as substrate incubated for 30 mins by glucose-oxidase method. The essentials:
(§1)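 Rat small-intestinal α-glucosidases in 0.1 M maleate buffer (pH 6.0). Test sample dissolved in DMSO, diluted with maleate buffer (10% DMSO in sample solution; 2.5% final). Substrate solution concentrations were maltose 74 mM (maltase), sucrose 74 mM (sucrase) and isomaltose 7.4 mM (isomaltase). Substrate, sample and enzyme were mixed at 37 °C for 30 min, stopped by 2 min boiling, and glucose read by glucose oxidase.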

Assay [2] has as its target T1, Sucrase-isomaltase, intestinal. Description: Inhibition of rat small intestinal isomaltase using isomaltose as substrate incubated for 30 mins by glucose-oxidase method. The method in brief: as §1
Assay [3] deals with Maltase-glucoamylase (Homo sapiens, UniProt O43451). Description: Inhibition of human small intestine microsomal maltase using maltose as substrate incubated for 30 mins by glucose-oxidase method. The method in brief:
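Enzyme was human small-intestinal microsome in 0.1 M maleate buffer (pH 6.0), with maltose as substrate. Test sample was dissolved in DMSO and diluted in maleate buffer. Sample, substrate and enzyme were incubated at 37 °C for 30 min, stopped by boiling for 2 min, and glucose measured by the glucose-oxidase method.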

Assay [4] in a line: Inhibition of rat small intestinal maltase using maltose as substrate incubated for 30 mins by glucose-oxidase method. The method in brief: as §1

Drawing on ChEMBL document CHEMBL3813698, “Hydrophobic substituents increase the potency of salacinol, a potent α-glucosidase inhibitor from Ayurvedic traditional medicine 'Salacia'” (Bioorg Med Chem, 2016), this text covers IC50 for twelve compounds.

T1 sequence (P23739 1-1013 limits assumed): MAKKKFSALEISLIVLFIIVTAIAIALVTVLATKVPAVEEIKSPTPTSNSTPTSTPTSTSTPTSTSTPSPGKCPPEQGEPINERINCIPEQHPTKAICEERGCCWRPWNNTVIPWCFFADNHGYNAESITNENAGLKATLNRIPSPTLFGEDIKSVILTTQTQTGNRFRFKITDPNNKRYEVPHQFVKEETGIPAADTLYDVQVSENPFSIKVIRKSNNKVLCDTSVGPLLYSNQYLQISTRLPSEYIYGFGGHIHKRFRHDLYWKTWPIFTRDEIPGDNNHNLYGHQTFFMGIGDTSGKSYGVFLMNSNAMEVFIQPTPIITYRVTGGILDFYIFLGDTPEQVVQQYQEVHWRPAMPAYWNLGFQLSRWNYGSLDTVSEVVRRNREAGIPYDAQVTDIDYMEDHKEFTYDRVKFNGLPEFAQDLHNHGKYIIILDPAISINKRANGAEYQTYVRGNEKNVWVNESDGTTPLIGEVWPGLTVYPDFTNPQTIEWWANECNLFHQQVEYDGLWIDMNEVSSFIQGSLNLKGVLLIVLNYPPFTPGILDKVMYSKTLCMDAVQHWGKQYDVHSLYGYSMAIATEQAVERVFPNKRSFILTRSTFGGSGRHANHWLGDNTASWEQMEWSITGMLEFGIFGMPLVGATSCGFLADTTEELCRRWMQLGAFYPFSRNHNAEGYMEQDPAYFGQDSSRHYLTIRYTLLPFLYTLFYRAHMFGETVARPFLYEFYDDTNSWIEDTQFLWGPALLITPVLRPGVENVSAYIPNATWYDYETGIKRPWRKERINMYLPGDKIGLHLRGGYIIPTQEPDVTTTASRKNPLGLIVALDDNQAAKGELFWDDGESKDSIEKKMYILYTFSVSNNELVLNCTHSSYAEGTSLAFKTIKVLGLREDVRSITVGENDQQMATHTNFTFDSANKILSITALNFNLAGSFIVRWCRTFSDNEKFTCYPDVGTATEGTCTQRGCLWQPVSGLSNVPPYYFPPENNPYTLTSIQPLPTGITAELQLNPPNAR
T1 sequence (P23739 1014-1841 limits assumed): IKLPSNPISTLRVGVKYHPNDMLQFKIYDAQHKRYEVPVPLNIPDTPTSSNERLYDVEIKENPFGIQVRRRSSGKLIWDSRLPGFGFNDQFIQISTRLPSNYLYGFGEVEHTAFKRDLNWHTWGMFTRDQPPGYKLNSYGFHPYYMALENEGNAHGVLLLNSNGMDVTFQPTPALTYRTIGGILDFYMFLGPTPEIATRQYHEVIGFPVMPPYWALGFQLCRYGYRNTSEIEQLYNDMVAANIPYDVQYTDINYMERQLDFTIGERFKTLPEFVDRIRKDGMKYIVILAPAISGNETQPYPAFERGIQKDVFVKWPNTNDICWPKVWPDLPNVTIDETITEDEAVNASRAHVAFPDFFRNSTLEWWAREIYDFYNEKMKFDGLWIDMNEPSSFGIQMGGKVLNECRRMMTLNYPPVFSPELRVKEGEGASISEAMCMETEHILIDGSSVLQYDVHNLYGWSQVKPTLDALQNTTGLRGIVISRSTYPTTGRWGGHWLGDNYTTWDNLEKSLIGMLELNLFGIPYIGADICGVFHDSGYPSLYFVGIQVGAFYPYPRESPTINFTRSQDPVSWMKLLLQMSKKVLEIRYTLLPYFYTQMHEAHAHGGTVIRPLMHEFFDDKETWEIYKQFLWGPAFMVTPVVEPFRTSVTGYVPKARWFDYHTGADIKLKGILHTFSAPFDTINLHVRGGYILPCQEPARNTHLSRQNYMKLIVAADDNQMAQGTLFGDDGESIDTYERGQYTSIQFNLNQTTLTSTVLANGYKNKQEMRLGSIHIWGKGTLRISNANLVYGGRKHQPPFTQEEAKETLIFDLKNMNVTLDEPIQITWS
Sequence of Maltase-glucoamylase (O43451 whole entry): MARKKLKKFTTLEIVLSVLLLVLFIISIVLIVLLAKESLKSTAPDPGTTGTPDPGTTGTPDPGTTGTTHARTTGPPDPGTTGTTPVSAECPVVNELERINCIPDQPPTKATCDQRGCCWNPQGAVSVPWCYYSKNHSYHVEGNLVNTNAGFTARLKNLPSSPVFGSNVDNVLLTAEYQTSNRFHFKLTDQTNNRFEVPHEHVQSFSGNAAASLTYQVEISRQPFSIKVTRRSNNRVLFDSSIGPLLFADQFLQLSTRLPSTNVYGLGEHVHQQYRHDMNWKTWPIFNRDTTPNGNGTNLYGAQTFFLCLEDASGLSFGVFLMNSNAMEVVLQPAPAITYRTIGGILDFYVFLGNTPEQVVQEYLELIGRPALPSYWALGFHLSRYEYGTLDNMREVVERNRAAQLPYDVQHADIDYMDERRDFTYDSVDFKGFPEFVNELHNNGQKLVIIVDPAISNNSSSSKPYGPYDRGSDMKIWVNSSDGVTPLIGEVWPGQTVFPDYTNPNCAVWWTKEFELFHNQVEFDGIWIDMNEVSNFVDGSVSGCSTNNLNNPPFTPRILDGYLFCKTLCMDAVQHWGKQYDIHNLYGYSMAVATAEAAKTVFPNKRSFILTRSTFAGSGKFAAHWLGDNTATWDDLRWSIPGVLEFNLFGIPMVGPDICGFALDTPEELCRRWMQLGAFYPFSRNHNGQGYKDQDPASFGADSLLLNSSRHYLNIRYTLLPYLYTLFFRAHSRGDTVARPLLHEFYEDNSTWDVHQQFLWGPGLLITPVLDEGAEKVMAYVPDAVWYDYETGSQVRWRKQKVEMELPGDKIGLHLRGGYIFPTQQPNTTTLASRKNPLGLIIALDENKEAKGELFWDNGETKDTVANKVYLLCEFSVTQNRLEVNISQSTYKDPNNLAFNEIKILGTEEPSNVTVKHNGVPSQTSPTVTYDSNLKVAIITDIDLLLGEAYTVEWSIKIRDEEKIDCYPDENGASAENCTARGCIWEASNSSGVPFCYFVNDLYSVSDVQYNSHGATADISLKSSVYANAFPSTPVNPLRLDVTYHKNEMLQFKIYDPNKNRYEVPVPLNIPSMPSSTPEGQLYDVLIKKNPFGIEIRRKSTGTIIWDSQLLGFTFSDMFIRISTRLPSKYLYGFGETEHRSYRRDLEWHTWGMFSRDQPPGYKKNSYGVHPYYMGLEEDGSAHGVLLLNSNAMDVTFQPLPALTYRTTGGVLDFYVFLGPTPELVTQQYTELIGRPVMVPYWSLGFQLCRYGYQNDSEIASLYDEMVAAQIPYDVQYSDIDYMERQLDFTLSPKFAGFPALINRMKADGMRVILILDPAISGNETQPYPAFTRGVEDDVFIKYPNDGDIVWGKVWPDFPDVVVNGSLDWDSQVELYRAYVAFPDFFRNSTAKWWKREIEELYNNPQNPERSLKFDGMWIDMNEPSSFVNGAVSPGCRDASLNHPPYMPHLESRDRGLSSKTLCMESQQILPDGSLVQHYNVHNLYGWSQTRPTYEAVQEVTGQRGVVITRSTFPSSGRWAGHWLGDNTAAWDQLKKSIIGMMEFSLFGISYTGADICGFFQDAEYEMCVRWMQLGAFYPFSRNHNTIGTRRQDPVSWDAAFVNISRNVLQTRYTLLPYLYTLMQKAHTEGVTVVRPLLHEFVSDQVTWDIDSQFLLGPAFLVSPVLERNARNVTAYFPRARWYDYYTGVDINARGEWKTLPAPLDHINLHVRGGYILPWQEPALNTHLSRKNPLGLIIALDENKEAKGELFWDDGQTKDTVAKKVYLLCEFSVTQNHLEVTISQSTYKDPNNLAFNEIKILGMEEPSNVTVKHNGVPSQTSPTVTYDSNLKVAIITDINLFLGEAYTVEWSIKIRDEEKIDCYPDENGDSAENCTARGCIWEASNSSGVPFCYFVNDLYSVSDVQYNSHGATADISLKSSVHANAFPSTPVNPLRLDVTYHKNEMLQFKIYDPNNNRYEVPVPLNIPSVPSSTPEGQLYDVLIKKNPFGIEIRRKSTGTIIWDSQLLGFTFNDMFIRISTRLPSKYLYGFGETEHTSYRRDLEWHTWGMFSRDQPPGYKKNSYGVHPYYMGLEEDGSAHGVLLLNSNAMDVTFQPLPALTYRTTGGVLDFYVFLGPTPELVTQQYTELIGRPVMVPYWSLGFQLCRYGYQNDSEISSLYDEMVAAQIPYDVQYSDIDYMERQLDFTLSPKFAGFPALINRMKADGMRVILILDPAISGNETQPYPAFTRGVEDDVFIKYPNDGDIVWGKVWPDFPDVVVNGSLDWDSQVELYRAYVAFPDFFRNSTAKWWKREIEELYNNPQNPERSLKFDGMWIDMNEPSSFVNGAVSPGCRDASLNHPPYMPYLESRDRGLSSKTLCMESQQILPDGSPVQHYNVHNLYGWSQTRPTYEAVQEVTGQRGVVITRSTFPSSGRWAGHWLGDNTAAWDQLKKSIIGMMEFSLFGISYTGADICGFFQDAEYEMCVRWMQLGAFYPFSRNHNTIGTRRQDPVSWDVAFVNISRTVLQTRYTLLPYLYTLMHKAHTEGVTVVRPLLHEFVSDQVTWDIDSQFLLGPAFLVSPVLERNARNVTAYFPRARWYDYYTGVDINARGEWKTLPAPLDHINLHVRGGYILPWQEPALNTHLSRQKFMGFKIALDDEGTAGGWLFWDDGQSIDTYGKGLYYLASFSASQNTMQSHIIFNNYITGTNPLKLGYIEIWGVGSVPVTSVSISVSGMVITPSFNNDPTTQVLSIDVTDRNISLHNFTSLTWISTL

Turning to `OC[C@@H]1[C@@H](O)[C@H](O)C[S+]1C[C@@H](O)[C@@H](O)CO` (some centres undefined), the IC50 (commonly the concentration at which inhibition is half-maximal) in assay [1] worked out at 1300 nM; in assay [2] it was 300 nM; in assay [3] it was 9000 nM; in assay [4], 8000 nM.

With `O=S(=O)([O-])O[C@@H](CO)[C@H](O)C[S+]1C[C@@H](O)[C@H](O)[C@H]1CO` (some centres undefined), the IC50 in assay [1] worked out at 1600 nM; in assay [2], 1300 nM; in assay [4], 5200 nM.

For `CCCCCCCCCCCCCO[C@@H](CO)[C@H](O)C[S+]1C[C@@H](O)[C@H](O)[C@H]1CO` (some centres undefined), the concentration for half-maximal inhibition (IC50) in assay [1] is 1300 nM; in assay [2] it was 950 nM; in assay [3], 1100 nM; in assay [4], 1040 nM.

`O=[N+]([O-])c1ccccc1CO[C@@H](CO)[C@H](O)C[S@@+]1C[C@@H](O)[C@H](O)[C@H]1CO`: the IC50 in assay [1] was 42 nM; in assay [2], 210 nM; in assay [3], 150 nM; in assay [4] it was 130 nM.

Regarding `CCCCCO[C@@H](CO)[C@H](O)C[S+]1C[C@@H](O)[C@H](O)[C@H]1CO` (some centres undefined), the values for the IC50 in assay [1], in assay [2] and in assay [3] were 500 nM, 470 nM and 1500 nM, respectively.

`CO[C@@H](CO)[C@H](O)C[S+]1C[C@@H](O)[C@H](O)[C@H]1CO` (some centres undefined): the 50% inhibitory concentration (IC50) in assay [1] was 460 nM; in assay [2] it was 390 nM; in assay [3], 2000 nM; in assay [4], 5300 nM.

In the case of `CCO[C@@H](CO)[C@H](O)C[S+]1C[C@@H](O)[C@H](O)[C@H]1CO` (some centres undefined), the figures for the concentration for half-maximal inhibition (IC50) in assay [1], in assay [2] and in assay [3] were 120 nM, 270 nM and 960 nM, respectively.

On to `CCCCCCCO[C@@H](CO)[C@H](O)C[S+]1C[C@@H](O)[C@H](O)[C@H]1CO` (some centres undefined), for which the IC50 in assay [1] turned out to be 240 nM; in assay [2] it was 250 nM; in assay [3] it was 640 nM; in assay [4], 800 nM.

Consider `CC(C)CO[C@@H](CO)[C@H](O)C[S+]1C[C@@H](O)[C@H](O)[C@H]1CO` (some centres undefined), for which the IC50 in assay [1] stood at 90 nM; in assay [2] it was 340 nM; in assay [3], 690 nM; in assay [4] it was 790 nM.

Turning to `CC(C)(C)CO[C@@H](CO)[C@H](O)C[S+]1C[C@@H](O)[C@H](O)[C@H]1CO` (some centres undefined), the IC50 in assay [1] was 90 nM; in assay [2], 280 nM; in assay [3] it was 470 nM; in assay [4], 300 nM.

`OCCN1C[C@H](O)[C@@H](O)[C@H](O)[C@H]1CO` [MIGLITOL] showed a half-inhibitory concentration (IC50) in assay [4] of 8200 nM.

In turn, `OCC(CO)N[C@H]1C[C@](O)(CO)[C@@H](O)[C@H](O)[C@H]1O` [VOGLIBOSE] registered an IC50 in assay [3] of 1300 nM.
